Results from ChEMBL document CHEMBL2424622, “Development of amino-pyrimidine inhibitors of c-Jun N-terminal kinase (JNK): kinase profiling guided optimization of a 1,2,3-benzotriazole lead” (Bioorg Med Chem Lett, 2013).

What was measured:
[1] = target: T1, Tyrosine-protein kinase Mer (Homo sapiens) (UniProt Q12866); test: Competitive binding affinity to MERTK (unknown origin) at 10 uM in presence of ATP relative to control
T1 sequence (whole entry): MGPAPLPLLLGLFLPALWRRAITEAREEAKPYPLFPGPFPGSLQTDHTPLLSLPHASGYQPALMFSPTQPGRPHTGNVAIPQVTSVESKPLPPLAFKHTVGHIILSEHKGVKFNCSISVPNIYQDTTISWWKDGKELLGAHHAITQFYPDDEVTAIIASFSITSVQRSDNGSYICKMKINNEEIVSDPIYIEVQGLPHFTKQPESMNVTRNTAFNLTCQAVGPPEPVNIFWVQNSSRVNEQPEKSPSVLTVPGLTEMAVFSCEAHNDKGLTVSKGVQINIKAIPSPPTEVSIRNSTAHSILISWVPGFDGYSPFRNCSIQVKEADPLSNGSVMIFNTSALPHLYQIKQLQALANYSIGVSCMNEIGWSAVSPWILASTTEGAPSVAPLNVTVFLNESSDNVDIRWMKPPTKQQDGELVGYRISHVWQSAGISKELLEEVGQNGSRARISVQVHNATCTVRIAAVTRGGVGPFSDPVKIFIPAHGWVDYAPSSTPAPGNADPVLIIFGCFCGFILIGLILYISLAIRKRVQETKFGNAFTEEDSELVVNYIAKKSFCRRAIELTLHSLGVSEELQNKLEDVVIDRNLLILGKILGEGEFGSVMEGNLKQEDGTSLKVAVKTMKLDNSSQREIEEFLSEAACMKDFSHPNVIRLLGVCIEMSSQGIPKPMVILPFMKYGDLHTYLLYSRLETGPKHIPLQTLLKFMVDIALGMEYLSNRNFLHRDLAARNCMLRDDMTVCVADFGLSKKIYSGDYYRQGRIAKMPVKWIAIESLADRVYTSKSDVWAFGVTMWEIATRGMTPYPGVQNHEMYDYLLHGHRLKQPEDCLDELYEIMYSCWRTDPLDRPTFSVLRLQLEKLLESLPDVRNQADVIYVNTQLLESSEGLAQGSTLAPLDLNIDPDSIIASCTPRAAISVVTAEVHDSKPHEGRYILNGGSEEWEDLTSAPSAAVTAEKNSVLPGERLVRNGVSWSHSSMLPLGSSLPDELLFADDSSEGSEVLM
Outline: (§1)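 In vitro ATP-site competition binding assay across a diverse panel of 128 kinases, with compound tested at a single concentration. Kinase selectivity scores (S15) were calculated from the panel profiles.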

[2] = target: T2, Muscle, skeletal receptor tyrosine-protein kinase (Homo sapiens) (UniProt O15146); test: Competitive binding affinity to MUSK (unknown origin) at 10 uM in presence of ATP relative to control; outline: as §1
T2 sequence (whole entry): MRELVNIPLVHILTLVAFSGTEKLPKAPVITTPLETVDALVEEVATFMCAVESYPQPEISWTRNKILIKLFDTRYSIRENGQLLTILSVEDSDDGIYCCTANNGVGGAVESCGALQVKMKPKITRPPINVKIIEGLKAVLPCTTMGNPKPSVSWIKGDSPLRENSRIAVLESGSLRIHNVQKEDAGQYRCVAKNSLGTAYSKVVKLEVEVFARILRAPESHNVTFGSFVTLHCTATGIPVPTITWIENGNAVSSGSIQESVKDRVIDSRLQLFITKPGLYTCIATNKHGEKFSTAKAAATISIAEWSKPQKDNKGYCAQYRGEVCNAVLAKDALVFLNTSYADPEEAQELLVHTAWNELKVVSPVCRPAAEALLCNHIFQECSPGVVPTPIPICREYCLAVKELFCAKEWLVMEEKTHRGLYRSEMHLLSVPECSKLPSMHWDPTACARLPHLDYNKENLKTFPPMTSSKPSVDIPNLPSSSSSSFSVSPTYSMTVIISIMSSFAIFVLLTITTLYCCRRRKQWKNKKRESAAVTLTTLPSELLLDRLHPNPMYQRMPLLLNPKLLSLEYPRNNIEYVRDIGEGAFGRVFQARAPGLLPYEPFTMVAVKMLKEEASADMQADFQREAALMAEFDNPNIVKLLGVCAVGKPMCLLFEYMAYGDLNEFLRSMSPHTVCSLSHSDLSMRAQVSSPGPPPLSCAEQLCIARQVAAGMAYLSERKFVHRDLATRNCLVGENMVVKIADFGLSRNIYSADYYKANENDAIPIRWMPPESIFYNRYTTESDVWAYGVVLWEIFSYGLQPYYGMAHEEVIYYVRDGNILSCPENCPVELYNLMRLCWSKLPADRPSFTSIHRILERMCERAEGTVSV

[3] = system: T3, Receptor-type tyrosine-protein kinase FLT3 (Homo sapiens), P36888 [D835Y]; test: Competitive binding affinity to FLT3 D835Y mutant (unknown origin) at 10 uM in presence of ATP relative to control
T3 sequence (whole entry): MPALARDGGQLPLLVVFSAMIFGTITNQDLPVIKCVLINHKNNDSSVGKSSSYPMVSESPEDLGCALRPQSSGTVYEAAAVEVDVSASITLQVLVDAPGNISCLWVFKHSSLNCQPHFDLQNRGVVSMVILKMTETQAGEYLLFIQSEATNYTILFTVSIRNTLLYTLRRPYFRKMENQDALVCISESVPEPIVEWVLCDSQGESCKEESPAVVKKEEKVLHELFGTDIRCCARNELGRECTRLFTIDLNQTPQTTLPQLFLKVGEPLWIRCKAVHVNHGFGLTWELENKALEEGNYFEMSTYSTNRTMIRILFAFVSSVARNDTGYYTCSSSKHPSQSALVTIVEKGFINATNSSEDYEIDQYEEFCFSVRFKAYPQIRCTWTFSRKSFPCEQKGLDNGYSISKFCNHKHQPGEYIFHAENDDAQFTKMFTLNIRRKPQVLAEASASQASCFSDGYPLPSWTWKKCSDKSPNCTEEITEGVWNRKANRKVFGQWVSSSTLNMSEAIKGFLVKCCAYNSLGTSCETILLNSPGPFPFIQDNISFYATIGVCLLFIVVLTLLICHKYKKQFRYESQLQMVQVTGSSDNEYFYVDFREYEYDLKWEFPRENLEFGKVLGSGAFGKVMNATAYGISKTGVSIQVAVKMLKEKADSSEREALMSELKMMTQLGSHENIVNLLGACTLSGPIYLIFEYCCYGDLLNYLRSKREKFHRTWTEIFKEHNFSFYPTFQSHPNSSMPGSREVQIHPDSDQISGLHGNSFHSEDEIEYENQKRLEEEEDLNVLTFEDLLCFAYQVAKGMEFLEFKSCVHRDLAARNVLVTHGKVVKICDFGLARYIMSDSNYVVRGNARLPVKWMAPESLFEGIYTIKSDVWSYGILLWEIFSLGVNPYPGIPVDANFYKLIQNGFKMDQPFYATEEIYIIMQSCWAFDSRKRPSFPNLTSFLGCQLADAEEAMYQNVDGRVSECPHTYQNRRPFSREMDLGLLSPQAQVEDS

O[C@H]1CC[C@H](Nc2nccc(-n3nnc4ccccc43)n2)CC1
inhibition [1]: < 50%
inhibition [2]: < 50%
inhibition [3]: 99%

O[C@H]1CC[C@H](Nc2nccc(-n3ncc4ccccc43)n2)CC1
inhibition [1]: 92%
inhibition [2]: < 50%
inhibition [3]: 100%

O[C@H]1CC[C@H](Nc2nccc(-c3n[nH]c4ccccc34)n2)CC1
inhibition [1]: 100%
inhibition [2]: < 50%
inhibition [3]: 100%

O[C@H]1CC[C@H](Nc2nccc(-n3ccc4ccccc43)n2)CC1
inhibition [1]: < 50%
inhibition [2]: < 50%
inhibition [3]: < 50%
